Test results taken from ChEMBL document CHEMBL4765369, “Optimal linker length for small molecule PROTACs that selectively target p38α and p38β for degradation” (Eur J Med Chem, 2020).
Calls of active or inactive are those of the source. The rule behind the calls is not given here.

Legend:
[1] = molecular target: T1, Protein cereblon/Mitogen-activated protein kinase 14 (Homo sapiens, UniProt Q16539+Q96SW2); test: Protac activity at CRBN/p38alpha in human BBL358 cells assessed as p38alpha degradation at 10 uM measured after 24 hrs by immunoblotting analysis; assay type: cell-based
Summary of the method: (§1)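 BBL358 or T47D cells given compound 10 µM for 24 h. RIPA lysates run on SDS-PAGE and immunoblotted for p38α. Odyssey infrared band intensities give p38α/tubulin ratio, normalised to untreated cells and reported as % degradation. Mean ±SEM with n=2 or more (one set: n=2 BBL358, n=1 T47D).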
Target sequence in this assay (Q16539 2-360 limits assumed): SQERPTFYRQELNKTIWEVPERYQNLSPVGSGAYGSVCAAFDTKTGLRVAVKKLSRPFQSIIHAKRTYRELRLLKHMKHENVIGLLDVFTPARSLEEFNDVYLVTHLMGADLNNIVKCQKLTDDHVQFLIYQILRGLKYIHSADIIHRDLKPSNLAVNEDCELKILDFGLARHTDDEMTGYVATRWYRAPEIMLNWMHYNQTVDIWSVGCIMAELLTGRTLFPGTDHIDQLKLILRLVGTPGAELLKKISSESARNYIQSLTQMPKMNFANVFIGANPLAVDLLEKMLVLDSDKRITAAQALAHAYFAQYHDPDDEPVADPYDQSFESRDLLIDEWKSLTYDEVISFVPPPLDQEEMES
Target sequence in this assay (Q96SW2 whole entry partner): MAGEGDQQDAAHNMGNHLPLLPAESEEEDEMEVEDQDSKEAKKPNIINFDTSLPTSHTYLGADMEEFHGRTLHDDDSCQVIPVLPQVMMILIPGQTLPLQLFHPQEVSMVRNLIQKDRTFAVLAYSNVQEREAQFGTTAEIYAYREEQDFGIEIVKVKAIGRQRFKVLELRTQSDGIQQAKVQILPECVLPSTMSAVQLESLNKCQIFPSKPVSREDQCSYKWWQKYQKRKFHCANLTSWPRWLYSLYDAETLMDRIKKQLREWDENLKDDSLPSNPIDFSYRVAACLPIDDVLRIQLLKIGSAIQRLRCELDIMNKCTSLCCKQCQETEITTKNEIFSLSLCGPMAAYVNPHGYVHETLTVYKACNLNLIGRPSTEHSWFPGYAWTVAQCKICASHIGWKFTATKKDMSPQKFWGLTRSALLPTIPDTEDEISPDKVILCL

[2] = molecular target: T1, Protein cereblon/Mitogen-activated protein kinase 14; test: Protac activity at CRBN/p38alpha in human T47D cells assessed as p38alpha degradation at 10 uM measured after 24 hrs by immunoblotting analysis; assay type: cell-based; summary of the method: as §1
Target sequence in this assay (Q16539 2-360 limits assumed): as the sequence (Q16539 2-360 limits assumed) above
Target sequence in this assay (Q96SW2 whole entry partner): as the sequence (Q96SW2 whole entry partner) above

[3] = molecular target: T2, Protein cereblon/Mitogen-activated protein kinase 11 (Homo sapiens, UniProt Q15759+Q96SW2); test: Protac activity at CRBN/p38beta in […] cells assessed as p38beta degradation at 1 uM measured after 24 hrs by immunoblotting analysis; assay type: cell-based
Target sequence in this assay (Q15759 whole entry, looked up): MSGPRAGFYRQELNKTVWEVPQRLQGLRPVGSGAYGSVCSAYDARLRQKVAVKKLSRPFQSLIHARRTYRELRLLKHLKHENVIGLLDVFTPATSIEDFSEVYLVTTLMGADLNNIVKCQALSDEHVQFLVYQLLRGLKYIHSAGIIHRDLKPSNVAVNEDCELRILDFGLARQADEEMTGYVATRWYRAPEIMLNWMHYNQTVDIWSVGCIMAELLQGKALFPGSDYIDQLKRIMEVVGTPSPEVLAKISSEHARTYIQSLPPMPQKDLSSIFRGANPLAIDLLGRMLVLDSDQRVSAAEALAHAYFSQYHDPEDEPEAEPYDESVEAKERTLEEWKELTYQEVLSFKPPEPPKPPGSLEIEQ
Target sequence in this assay (Q96SW2 whole entry, looked up): as the sequence (Q96SW2 whole entry partner) above

[4] = molecular target: T1, Protein cereblon/Mitogen-activated protein kinase 14; test: Protac activity at CRBN/p38alpha in human retina epithelial cells assessed as p38alpha degradation at 1 uM measured after 24 hrs by immunoblotting analysis; assay type: tissue-based; settings: Epithelial cell
Target sequence in this assay (Q16539 2-360 limits assumed): as the sequence (Q16539 2-360 limits assumed) above
Target sequence in this assay (Q96SW2 whole entry partner): as the sequence (Q96SW2 whole entry partner) above

[5] = molecular target: T1, Protein cereblon/Mitogen-activated protein kinase 14; test: Protac activity at CRBN/p38alpha in human MDA-MB-231 cells assessed as reduction in UV-induced MK2 phosphorylation at 1 uM after 48 hrs by immunoblotting analysis; assay type: cell-based
Summary of the method: (§2)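 MDA-MB-231 cells pre-incubated with compound, then p38α pathway stimulated with UV at 30 J/m2; PH797804 reference at 2 µM. Lysates immunoblotted for phospho-MK2. Cells grown in DMEM with 10% FBS at 37 °C, 5% CO2.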
Target sequence in this assay (Q16539 2-360 limits assumed): as the sequence (Q16539 2-360 limits assumed) above
Target sequence in this assay (Q96SW2 whole entry partner): as the sequence (Q96SW2 whole entry partner) above

[6] = molecular target: T2, Protein cereblon/Mitogen-activated protein kinase 11; test: Protac activity at CRBN/p38beta in human retina epithelial cells assessed as p38beta degradation at 1 uM measured after 24 hrs by immunoblotting analysis; assay type: tissue-based; settings: Epithelial cell
Target sequence in this assay (Q15759 whole entry, looked up): as the sequence (Q15759 whole entry, looked up) above
Target sequence in this assay (Q96SW2 whole entry, looked up): as the sequence (Q96SW2 whole entry partner) above

[7] = molecular target: T2, Protein cereblon/Mitogen-activated protein kinase 11; test: Protac activity at CRBN/p38beta in human T47D cells assessed as p38beta degradation at 1 uM measured after 24 hrs by immunoblotting analysis; assay type: cell-based
Target sequence in this assay (Q15759 whole entry): as the sequence (Q15759 whole entry, looked up) above
Target sequence in this assay (Q96SW2 whole entry): as the sequence (Q96SW2 whole entry partner) above

[8] = molecular target: T1, Protein cereblon/Mitogen-activated protein kinase 14; test: Protac activity at CRBN/p38alpha in human MDA-MB-231 cells assessed as p38alpha degradation measured after 24 hrs by immunoblotting analysis; assay type: cell-based
Summary of the method: (§3)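 T47D and MDA-MB-231 cells treated with a concentration series for 24 h; lysates immunoblotted for p38α. p38α/tubulin band ratio normalised to untreated cells; DC50 (conc. giving 50% degradation) fitted from biological duplicates.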
Target sequence in this assay (Q16539 whole entry): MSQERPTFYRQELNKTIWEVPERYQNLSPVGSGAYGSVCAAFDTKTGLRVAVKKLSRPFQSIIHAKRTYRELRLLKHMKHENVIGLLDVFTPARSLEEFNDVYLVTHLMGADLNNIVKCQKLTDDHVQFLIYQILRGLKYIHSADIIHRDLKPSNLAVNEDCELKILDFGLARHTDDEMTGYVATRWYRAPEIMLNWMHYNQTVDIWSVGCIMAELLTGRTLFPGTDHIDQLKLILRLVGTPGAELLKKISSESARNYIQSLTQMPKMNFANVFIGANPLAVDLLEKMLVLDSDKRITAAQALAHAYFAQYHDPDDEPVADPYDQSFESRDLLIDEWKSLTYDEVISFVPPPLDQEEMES
Target sequence in this assay (Q96SW2 whole entry): as the sequence (Q96SW2 whole entry partner) above

[9] = Protac activity at CRBN/p38beta in mouse bone marrow derived macrophages assessed as p38beta degradation at 1 uM measured after 24 hrs by immunoblotting analysis; settings: Macrophage
[10] = molecular target: T1, Protein cereblon/Mitogen-activated protein kinase 14; test: Protac activity at CRBN/p38alpha in human T47D cells assessed as p38alpha degradation measured after 24 hrs by immunoblotting analysis; assay type: cell-based; summary of the method: as §3
Target sequence in this assay (Q16539 whole entry): as the sequence (Q16539 whole entry) above
Target sequence in this assay (Q96SW2 whole entry): as the sequence (Q96SW2 whole entry partner) above

[11] = Protac activity at CRBN/p38alpha in mouse bone marrow derived macrophages assessed as p38alpha degradation at 1 uM measured after 24 hrs by immunoblotting analysis; settings: Macrophage
[12] = molecular target: T1, Protein cereblon/Mitogen-activated protein kinase 14; test: Protac activity at CRBN/p38alpha in human MDA-MB-231 cells assessed as reduction in UV-induced MK2 phosphorylation at 1 uM after 24 hrs by immunoblotting analysis; assay type: cell-based; summary of the method: as §2
Target sequence in this assay (Q16539 2-360 limits assumed): as the sequence (Q16539 2-360 limits assumed) above
Target sequence in this assay (Q96SW2 whole entry partner): as the sequence (Q96SW2 whole entry partner) above

[13] = molecular target: T1, Protein cereblon/Mitogen-activated protein kinase 14; test: Protac activity at CRBN/p38alpha in […] cells assessed as p38alpha degradation at 1 uM measured after 24 hrs by immunoblotting analysis; assay type: cell-based
Target sequence in this assay (Q16539 2-360 limits assumed): as the sequence (Q16539 2-360 limits assumed) above
Target sequence in this assay (Q96SW2 whole entry partner): as the sequence (Q96SW2 whole entry partner) above

[14] = molecular target: T2, Protein cereblon/Mitogen-activated protein kinase 11; test: Protac activity at CRBN/p38beta in human MDA-MB-231 cells assessed as p38beta degradation at 1 uM measured after 24 hrs by immunoblotting analysis; assay type: cell-based
Target sequence in this assay (Q15759 whole entry): as the sequence (Q15759 whole entry, looked up) above
Target sequence in this assay (Q96SW2 whole entry): as the sequence (Q96SW2 whole entry partner) above

[15] = Induction of change in p38alpha protein expression in human MDA-MB-231 cells at 1 uM incubated for 16 hrs by mass spectrometry based proteomic analysis; assay type: cell-based; settings: mda-mb-231, 16 h
Summary of the method: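 MDA-MB-231 cells SILAC-labelled to ≥95% in arginine/lysine-free DMEM-F12 with 2% dialysed FBS; heavy cells got compound, light cells got DMSO, 16 h. Lysis in 4% SDS, 0.1 M DTT, Tris pH 7.6; FASP trypsin digestion overnight at 37 °C; nano-LC C18 MS/MS with 300 min run; protein-level heavy/light change.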

[16] = molecular target: T1, Protein cereblon/Mitogen-activated protein kinase 14; test: Protac activity at CRBN/p38alpha in human MDA-MB-231 cells assessed as p38alpha degradation at 1 uM measured after 24 hrs by immunoblotting analysis; assay type: cell-based
Summary of the method: (§4)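 MDA-MB-231 and T47D cells exposed 24 h to 1 µM; N-methylated imide analogues tested alongside. RIPA lysates immunoblotted for p38α, intensities quantified from infrared imaging.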

[17] = molecular target: T1, Protein cereblon/Mitogen-activated protein kinase 14; test: Protac activity at CRBN/p38alpha in human T47D cells assessed as p38alpha degradation at 1 uM measured after 24 hrs by immunoblotting analysis; assay type: cell-based; summary of the method: as §4

Structure (SMILES)	Activity [1] [%]	Activity [2] [%]	further results
Cc1ccc(C(=O)NCCCCc2cn(CCCC(=O)NCCOCCOCCNc3cccc4c3C(=O)N(C3CCC(=O)NC3=O)C4=O)nn2)cc1-n1c(C)cc(OCc2ccc(F)cc2F)c(Br)c1=O (centres undefined)	79	85	
Cc1ccc(C(=O)NCCOCCOCCNc2cccc3c2C(=O)N(C2CCC(=O)NC2=O)C3=O)cc1-n1c(C)cc(OCc2ccc(F)cc2F)c(Br)c1=O (centres undefined)	60		
Cc1ccc(C(=O)NCCCCc2cn(CCCC(=O)NCCCNc3cccc4c3C(=O)N(C3CCC(=O)NC3=O)C4=O)nn2)cc1-n1c(C)cc(OCc2ccc(F)cc2F)c(Br)c1=O (centres undefined)	74	87	
Cc1ccc(C(=O)NCCCCc2cn(CC[C@H](N)C(=O)NCCCCNc3cccc4c3C(=O)N(C3CCC(=O)NC3=O)C4=O)nn2)cc1-n1c(C)cc(OCc2ccc(F)cc2F)c(Br)c1=O (some centres undefined)		4	
Cc1ccc(C(=O)NCCCCc2cn(CCCC(=O)NCCNc3cccc4c3C(=O)N(C3CCC(=O)NC3=O)C4=O)nn2)cc1-n1c(C)cc(OCc2ccc(F)cc2F)c(Br)c1=O (centres undefined)	12	40	
Cc1ccc(C(=O)NCCc2cn(CCCC(=O)NCCCCNc3cccc4c3C(=O)N(C3CCC(=O)NC3=O)C4=O)nn2)cc1-n1c(C)cc(OCc2ccc(F)cc2F)c(Br)c1=O (centres undefined)	40	25	
Cc1ccc(C(=O)NCCCCc2cn(CCCC(=O)NCCCCNc3cccc4c3C(=O)N(C3CCC(=O)NC3=O)C4=O)nn2)cc1-n1c(C)cc(OCc2ccc(F)cc2F)c(Br)c1=O (centres undefined)	84	89	Activity [3]: Active; Activity [4]: Active; Activity [5]: Active; Activity [6]: Active; DC50 [7]: 48.5 nM; DC50 [8]: 27.2 nM; Activity [9]: Active; DC50 [10]: 24 nM; Activity [11]: Active; Activity [12]: Active; Activity [13]: Active; DC50 [14]: 48.9 nM; Activity [15]: Active
Cc1ccc(C(=O)NCCCCc2cn(CCCC(=O)NCCCCCCNc3cccc4c3C(=O)N(C3CCC(=O)NC3=O)C4=O)nn2)cc1-n1c(C)cc(OCc2ccc(F)cc2F)c(Br)c1=O (centres undefined)	67	47	
C=C1c2cccc(NCCCCCNC(=O)CCCn3cc(CCCCNC(=O)c4ccc(C)c(-n5c(C)cc(OCc6ccc(F)cc6F)c(Br)c5=O)c4)nn3)c2C(=O)N1C1CCC(=O)NC1=O (centres undefined)	47	16	
Cc1ccc(C(=O)NCCCCc2cn(CC[C@H](NC(=O)OC(C)(C)C)C(=O)NCCCCNc3cccc4c3C(=O)N(C3CCC(=O)NC3=O)C4=O)nn2)cc1-n1c(C)cc(OCc2ccc(F)cc2F)c(Br)c1=O (some centres undefined)	81	93	
Cc1ccc(C(=O)NCCOCCOCCOCCOCCOCCOCCNc2cccc3c2C(=O)N(C2CCC(=O)NC2=O)C3=O)cc1-n1c(C)cc(OCc2ccc(F)cc2F)c(Br)c1=O (centres undefined)	82	20	
Cc1ccc(C(=O)NCCCCc2cn(CCCC(=O)NCCCCCNc3cccc4c3C(=O)N(C3CCC(=O)NC3=O)C4=O)nn2)cc1-n1c(C)cc(OCc2ccc(F)cc2F)c(Br)c1=O (centres undefined)	77	82	
Cc1ccc(C(=O)NCCc2cn(CCCC(=O)NCCNc3cccc4c3C(=O)N(C3CCC(=O)NC3=O)C4=O)nn2)cc1-n1c(C)cc(OCc2ccc(F)cc2F)c(Br)c1=O (centres undefined)		8	
C=C1c2cccc(NCCCCCCNC(=O)CCCn3cc(CCCCNC(=O)c4ccc(C)c(-n5c(C)cc(OCc6ccc(F)cc6F)c(Br)c5=O)c4)nn3)c2C(=O)N1C1CCC(=O)N(C)C1=O (centres undefined)			Activity [16]: inactive; Activity [17]: inactive; Activity [12]: inactive
Cc1ccc(C(=O)NCCc2cn(CCCC(=O)NCCCNc3cccc4c3C(=O)N(C3CCC(=O)NC3=O)C4=O)nn2)cc1-n1c(C)cc(OCc2ccc(F)cc2F)c(Br)c1=O (centres undefined)	36	42	
Cc1ccc(C(=O)NCCCCc2cn(CCCC(=O)NCCOCCOCCNc3cccc4c3C(=O)N(C3CCC(=O)N(Cc5ccccc5[N+](=O)[O-])C3=O)C4=O)nn2)cc1-n1c(C)cc(OCc2ccc(F)cc2F)c(Br)c1=O (centres undefined)	3	20	
Cc1ccc(C(=O)NCCCCc2cn(CCCC(=O)NCCCCNc3cccc4c3C(=O)N(C3CCC(=O)N(C)C3=O)C4=O)nn2)cc1-n1c(C)cc(OCc2ccc(F)cc2F)c(Br)c1=O (centres undefined)			Activity [16]: inactive; Activity [17]: inactive; Activity [12]: inactive
Cc1ccc(C(=O)NCCCCc2cn(CCOCCOCCOCCOCCNc3cccc4c3C(=O)N(C3CCC(=O)NC3=O)C4=O)nn2)cc1-n1c(C)cc(OCc2ccc(F)cc2F)c(Br)c1=O (centres undefined)	92	41	
Cc1ccc(C(=O)NCCCCc2cn(CCOCCOCCOCCNc3cccc4c3C(=O)N(C3CCC(=O)NC3=O)C4=O)nn2)cc1-n1c(C)cc(OCc2ccc(F)cc2F)c(Br)c1=O (centres undefined)	78	26	
Cc1ccc(C(=O)NCCCc2cn(CCCC(=O)NCCCNc3cccc4c3C(=O)N(C3CCC(=O)NC3=O)C4=O)nn2)cc1-n1c(C)cc(OCc2ccc(F)cc2F)c(Br)c1=O (centres undefined)	60	68	
Cc1ccc(C(=O)NCCCCNC(=O)c2ccc3c(c2)C(=O)N(C2CCC(=O)NC2=O)C3=O)cc1-n1c(C)cc(OCc2ccc(F)cc2F)c(Br)c1=O (centres undefined)	40		
Cc1ccc(C(=O)NCCOCCOCCNC(=O)c2ccc3c(c2)C(=O)N(C2CCC(=O)NC2=O)C3=O)cc1-n1c(C)cc(OCc2ccc(F)cc2F)c(Br)c1=O (centres undefined)	55		
Cc1ccc(C(=O)NCCCc2cn(CCCC(=O)NCCCCNc3cccc4c3C(=O)N(C3CCC(=O)NC3=O)C4=O)nn2)cc1-n1c(C)cc(OCc2ccc(F)cc2F)c(Br)c1=O (centres undefined)	84	91	
Cc1ccc(C(=O)NCCCCc2cn(CCCC(=O)NCCOCCOCCNC(=O)c3ccc4c(c3)C(=O)N(C3CCC(=O)N(Cc5ccccc5[N+](=O)[O-])C3=O)C4=O)nn2)cc1-n1c(C)cc(OCc2ccc(F)cc2F)c(Br)c1=O (centres undefined)	0.5	76	
Cc1ccc(C(=O)NCCCCNc2cccc3c2C(=O)N(C2CCC(=O)NC2=O)C3=O)cc1-n1c(C)cc(OCc2ccc(F)cc2F)c(Br)c1=O (centres undefined)	8		
